Screening data (PubChem BioAssay)
Shown are actives, neighbours in structure and some others; about 2.2% of the full set was active somewhere.
T cruzi repl – T. cruzi replication inhibition; AID 1885; 1.4% of 300,000 active; T. cruzi beta-gal in NIH3T3, luminescence, 90 h; inhibition, % (test concentration not listed);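 active means mean inhibition across valid replicates above about 55%, limit read from the data; inconclusive means mean below that limit but half or more replicates reach it; inactive means mean below it, under half of replicates reach it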;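 further: signal also drops with host cell toxicity which is not excluded here; higher percent means less beta-gal luminescence so fewer parasites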
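compound dosing = single 50 nL compound addition per well in DMSO | material = NIH/3T3 host cells with β-galactosidase reporter T. cruzi | input = 5,000 host fibroblasts per well | timing = ≥90 h infection period, 3 h prior cell attachment | read-out basis = percent inhibition of parasite-derived β-gal signal | detection = GalScreen β-gal luminescence, detergent lysis, 60 min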
AI-2 QS mod – modulators of Vibrio harveyi AI-2 quorum sensing system. Vibrio harveyi JMH597 AI-2 luminescence/OD600 ratio, 9 h; stronger effect = lower value; strain lacks LuxN and CqsS sensors; 0 = neutral-control median. activity change, % at 7.5 µM. 0.4% of 300,000 active; in the data active means activity change below about -75%, passing the limit was not always enough; inconclusive means no clear call, values can overlap the other calls;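 further: luminescence divided by OD600 gain over 9 h not by final OD600 alone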
Efflux pump mplx – inhibitors of Candida antifungal efflux pumps expressed in yeast | S. cerevisiae Candida pump triplex, Nile Red efflux | 0.44% of 330,000 active | inhibition, % at 10 µM | AID 485275;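 active means plate passing quality check with inhibition over a set limit, or well fluorescence over plate mean plus 4 SD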;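 further: Nile Red retained in pooled yeast measured as flow cytometry median fluorescence; higher means more Nile Red kept so more efflux inhibition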
HDAC3 inh – blocks human histone deacetylase 3; O15379; recombinant HDAC3, fluorogenic peptide/trypsin coupled, fluorescence; inhibition, % at 8.3 µM; 0.15% of 320,000 active; AID 2718; in the data active means inhibition above about 26%, passing the limit was not always enough; inconclusive means no clear call, values can overlap the other calls
Target sequence (O15379 whole entry, looked up): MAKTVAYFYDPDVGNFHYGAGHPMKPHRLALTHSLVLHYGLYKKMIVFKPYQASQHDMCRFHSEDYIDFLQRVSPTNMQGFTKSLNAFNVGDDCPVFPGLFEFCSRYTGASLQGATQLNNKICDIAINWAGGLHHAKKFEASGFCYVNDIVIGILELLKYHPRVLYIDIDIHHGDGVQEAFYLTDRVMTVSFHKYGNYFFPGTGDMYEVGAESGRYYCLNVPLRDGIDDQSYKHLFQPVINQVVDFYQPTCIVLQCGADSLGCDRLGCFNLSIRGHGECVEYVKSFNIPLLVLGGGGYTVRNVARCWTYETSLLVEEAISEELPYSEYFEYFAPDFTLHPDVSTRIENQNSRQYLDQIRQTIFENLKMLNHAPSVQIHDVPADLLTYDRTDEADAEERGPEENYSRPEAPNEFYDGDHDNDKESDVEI
PolyA inhibitor – inhibitors of polyadenylation in S. cerevisiae; S. cerevisiae SKY197-pL101 polyadenylation reporter, beta-gal luminescence; efflux-impaired pdr1/pdr3 knockout yeast; score 100 = 6 SD above DMSO; activity score, % at 12 µM; 0.02% of 300,000 active;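 active means lowest replicate activity score at least 50, where 100 means six control SD above control mean; inconclusive means lowest score under 50 but half or more replicates reach 50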;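 further: yeast exposed to compound for 9 h at 30 °C; higher score means more reporter readthrough which indicates perturbed polyadenylation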
Yeast cmpd fluor – counter-screen for efflux pump inhibitors: compound fluorescence; shares compounds with Efflux pump mplx; S. cerevisiae AD/pABC3, flow cytometry; fluorescence ratio to DMSO, % at 10 µM; 4% of 1,700 active; AID 588517;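 active means fluorescence ratio to DMSO above its plate's cutoff, the plate mean ratio plus 5 SD, cut at about 210% in these data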;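 further: unstained yeast with no Nile Red so the signal is compound autofluorescence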
Mdr1 pump inh – blocks the Candida albicans Mdr1 efflux pump in yeast. S. cerevisiae AD/CaMDR1, Nile Red efflux, flow cytometry. shares compounds with Efflux pump mplx. 1% of 1,700 active. inhibition, % at 10 µM. AID 588518; in the data active means inhibition above about 26%;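 further: higher means more Nile Red retained so more efflux inhibition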
CaCdr2 efflux inh – Candida Cdr2 efflux pump inhibition; AID 588520; Nile Red retention ratio vs DMSO, % at 10 µM; 4% of 1,700 active; shares compounds with Efflux pump mplx; S. cerevisiae AD/CaCDR2, Nile Red retention, flow cytometry; in the data active means Nile Red retention ratio vs DMSO above about 190%;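 further: higher ratio means more blocking of Cdr2 efflux of the dye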
CaCdr1 efflux inh – inhibitors of Candida albicans Cdr1 efflux pump; shares compounds with Efflux pump mplx; S. cerevisiae AD/CaCDR1, Nile Red efflux, flow cytometry; inhibition, % at 10 µM; 1% of 1,700 active;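 active means inhibition above the screen-wide mean plus twice its standard deviation, cut at about 32% in these data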
Hits are given with their value; . = inactive; ? = inconclusive; / = no result shown.

SMILES	T cruzi repl	AI-2 QS mod	Efflux pump mplx	HDAC3 inh	PolyA inhibitor	Yeast cmpd fluor	Mdr1 pump inh	CaCdr2 efflux inh	CaCdr1 efflux inh
Cc1ccc(NC(=O)CN2C(=O)c3ccccc3C2=O)cc1	.	.	.	.	.	/	/	/	/
COc1cc(OC)cc(C(=O)N[C@H](C(=O)Nc2cc(F)ccc2C)C(C)C)c1	.	.	.	.	.	/	/	/	/
COc1ccc2nccc(/C=C/c3ccnc4ccc(OC)cc34)c2c1	.	.	0.7	.	.	.	.	.	.
O=C(Cc1cccc(C(F)(F)F)c1)OCN1C(=O)c2ccccc2C1=O	.	.	1.3	.	.	.	.	.	.
O=C(NCCN1CCCCC1)Nc1ccc(Br)cc1	.	.	.	.	.	/	/	/	/
CCN(CC)c1ccc(/C=C2\C(=O)c3ccc(C(=O)O)cc3C2=O)cc1	/	/	5.8	.	/	208.5	.	667.9	.
NC(=O)Nc1ccc(C(=O)OCC(=O)Nc2ccc(Cl)cn2)cc1	.	.	.	.	.	/	/	/	/
CCCCc1cc(=O)oc2cc(C)cc(OC(C)C(=O)NCc3cccnc3)c12 (configuration not stated)	.	.	.	.	.	/	/	/	/
Fc1ccccc1CSc1ccc(-c2ccco2)nn1	/	.	.	.	/	/	/	/	/
Cc1ccc(S(=O)(=O)Nc2cc(C(C(=O)OC(C)C)C(=O)C(F)(F)F)c(O)c3ccccc23)c(C)c1 (configuration not stated)	.	.	13	.	.	.	.	.	.
c1ccc2nc3c(nc2c1)OCC1CCCCN31 (configuration not stated)	.	.	0.8	.	.	.	.	.	.
COc1ccccc1C(=O)NCC(=O)OCCCOC(=O)CNC(=O)c1ccccc1OC	.	.	.	.	.	/	/	/	/
O=C(Nc1ccc(Cc2ccncc2)cc1)c1ccc(Cl)c([N+](=O)[O-])c1	.	.	.	/	.	/	/	/	/
CC1CCCC(NC(=O)c2cccc(S(=O)(=O)N3CCCCC3)c2)C1C (configuration not stated)	.	.	.	.	.	/	/	/	/
CCOC(=O)C1=C(CS(=O)(=O)c2ccccc2)NC(=O)NC1c1ccccc1 (configuration not stated)	.	.	0.5	.	.	.	.	.	.
COc1ccc(C(=O)N2CCN(c3ccccc3)CC2)cc1S(=O)(=O)N1CCCC1	.	.	6.2	.	.	.	.	.	.
O=C(Nc1cccc2ccccc12)c1cn(-c2ccccc2)nc1-c1cccs1	.	.	9.0	.	.	.	.	.	.
O=C(NCCc1ccccc1)[C@@H]1CC=C[C@@H]2CCN(C3CCCCC3)C(=O)[C@@H]21	.	.	.	.	.	/	/	/	/
Cc1nc2ccccc2n1CCc1nc2c3ccccc3nc(SCC(=O)NCc3ccco3)n2n1	.	.	1.2	.	.	.	.	.	.
CCOC(=O)c1sc(=S)n(CC)c1N	.	.	.	.	.	/	/	/	/
CC(C)CC[n+]1ccccc1/C=C/c1ccc(N(C)C)cc1	.	.	4.0	.	.	955	.	.	.
N#Cc1ccc(NC(=O)COC(=O)CSc2nnc(-c3ccc(Cl)cc3)o2)cc1	.	.	.	.	.	/	/	/	/
O=C(O)c1cc(NS(=O)(=O)c2ccc(N3CCCCC3)c([N+](=O)[O-])c2)cc(C(=O)O)c1	.	.	11	.	.	.	.	.	.
COc1ccccc1NCC(O)Cn1c2ccccc2c2ccccc21 (configuration not stated)	.	.	.	.	.	/	/	/	/
C[C@@H]1CN(C(=O)c2cc(COc3cccc(C(F)(F)F)c3)on2)C[C@H](C)O1	.	.	0.5	.	.	.	.	.	.
SMILES	T cruzi repl	AI-2 QS mod	Efflux pump mplx	HDAC3 inh	PolyA inhibitor	Yeast cmpd fluor	Mdr1 pump inh	CaCdr2 efflux inh	CaCdr1 efflux inh
CCCCN1C(=O)C(=O)N(c2ccccc2)C1=S	.	.	6.5	.	.	.	.	.	.
Cc1ccc(C2(C)NC(=O)N(CC(=O)NCCC3=CCCCC3)C2=O)cc1 (configuration not stated)	.	.	.	.	.	/	/	/	/
COc1ccc2nc(NC(=O)CSc3n[nH]c(N)n3)sc2c1	.	.	.	.	.	/	/	/	/
O=C(NCCc1ccccc1)c1cccc(S(=O)(=O)NCc2ccccc2)c1	.	.	.	.	.	/	/	/	/
O=C(COc1ccc(Br)cc1)Nc1ccc(C(=O)Nc2ccccc2C(=O)O)cc1	.	.	1.2	.	.	.	.	.	.
Cc1ccc(CNC(=O)CCSCc2ccccc2C)cc1	.	.	.	.	.	/	/	/	/
O=C(O)C1C2CC3C(OC(=O)C31)C2Cl (configuration not stated)	.	.	6.5	.	.	.	.	.	.
CCOc1ccc2ccccc2c1/C=N/NC(=O)CNC(=O)c1ccccc1F	.	.	.	.	.	/	/	/	/
